Experimental findings from ChEMBL document CHEMBL1146742, “A-420983: a potent, orally active inhibitor of lck with efficacy in a model of transplant rejection” (Bioorg Med Chem Lett, 2004) are described below.

The species entered for one data set is Homo sapiens. Put plainly: Inhibition of anti-CD3 mAb induced inter leukein-2 production in human whole blood was evaluated. It counts as functional, organism-based.
Data set [1] concerns the target T1, Interleukin-2 (Mus musculus) (UniProt P04351).
T1 sequence (whole entry): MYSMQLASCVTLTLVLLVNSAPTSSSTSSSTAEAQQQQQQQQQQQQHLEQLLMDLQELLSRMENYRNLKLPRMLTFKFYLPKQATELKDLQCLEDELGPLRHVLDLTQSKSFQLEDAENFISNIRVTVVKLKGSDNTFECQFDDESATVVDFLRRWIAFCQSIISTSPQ
Kind of data set: Effective concentration to suppress interleukin-2 production was measured after 2.5 hours of oral administration in mice. It counts as functional, organism-based.

In data set [2] the target is T1, Interleukin-2 (Mus musculus). Put plainly: Percent inhibition of interleukin-2 production by compound was measured after 18 hours of oral administration in mice. The data set is classed as functional, organism-based. As to conditions: concentration not given here.
Data set [3] has the same target. Kind of data set: Percent inhibition of interleukin-2 production by compound was measured after 8 hours of oral administration in mice. As to conditions: concentration not given here. It counts as functional, organism-based.
Data set [4] is described as follows: Time to reach maximum plasma concentration was determined in dog after 1 mg/kg (i.v.) and 5 mg/kg (p.o.) administration. The data set is classed as ADME, organism-based, Canis lupus familiaris. Conditions: po. The method, boiled down: (§1)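 Pharmacokinetics were measured in mouse (5 mg/kg iv, 6 mg/kg po) and dog (1 mg/kg iv, 5 mg/kg po). Reported parameters were Cmax (ng/mL), Tmax (h), Vd (L/kg), plasma clearance (L/h/kg), elimination half-life (h) and oral bioavailability F (%).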

Data set [5] is described as follows: Time to reach maximum plasma concentration was determined in mouse after 5 mg/kg (i.v.) and 6 mg/kg (p.o.) administration. It counts as ADME, organism-based. Conditions: po. The method, boiled down:
as §1

Data set [6] in a line: Maximum plasma concentration of compound was determined in mouse after 5 mg/kg (i.v.) and 6 mg/kg (p.o.) administration. The data set is classed as ADME, organism-based. Conditions: po. The method in brief:
as §1

Data set [7] can be described thus: Maximum plasma concentration of compound was determined in dog after 1 mg/kg (i.v.) and 5 mg/kg (p.o.) administration. It counts as ADME, organism-based, Canis lupus familiaris. As to conditions: po. The method, boiled down: as §1
A short description of data set [8]: Plasma clearance was determined in mouse after 5 mg/kg (i.v.) and 6 mg/kg (p.o.) administration. It counts as ADME, organism-based. Conditions: iv, read-out: Clp (converted). The method in brief:
as §1

Data set [9] can be described thus: Bioavailability was determined in dog after 1 mg/kg (i.v.) and 5 mg/kg (p.o.) administration. It counts as ADME, organism-based, Canis lupus familiaris. Conditions: in vivo, po. The method, boiled down:
as §1

The nature of data set [10]: Volume of distribution was determined in mouse after 5 mg/kg (i.v.) and 6 mg/kg (p.o.) administration. The data set is classed as ADME, organism-based. As to conditions: in vivo, iv. The method in brief:
as §1

Data set [11] in a line: Half life was determined in mouse after 5 mg/kg (i.v.) and 6 mg/kg (p.o.) administration. It counts as ADME, organism-based. Conditions: in vivo. The method, boiled down:
as §1

Data set [12] can be described thus: Half life was determined in dog after 1 mg/kg (i.v.) and 5 mg/kg (p.o.) administration. It counts as ADME, organism-based, Canis lupus familiaris. As to conditions: in vivo. The method in brief:
as §1

Data set [13] can be described thus: Bioavailability was determined in mouse after 5 mg/kg (i.v.) and 6 mg/kg (p.o.) administration. It counts as ADME, organism-based. As to conditions: in vivo, po. The method, boiled down: as §1
The nature of data set [14]: Volume of distribution was determined in dog after 1 mg/kg (i.v.) and 5 mg/kg (p.o.) administration. The data set is classed as ADME, organism-based, Canis lupus familiaris. As to conditions: in vivo, iv. The method, boiled down: as §1
In data set [15] the target is Vascular endothelial growth factor receptor 2 (Homo sapiens, UniProt P35968). Kind of data set: Inhibition of vascular endothelial growth factor receptor 2 activity with 1 mM ATP and biotinylated lck peptide.
Sequence of Vascular endothelial growth factor receptor 2 (P35968 whole entry): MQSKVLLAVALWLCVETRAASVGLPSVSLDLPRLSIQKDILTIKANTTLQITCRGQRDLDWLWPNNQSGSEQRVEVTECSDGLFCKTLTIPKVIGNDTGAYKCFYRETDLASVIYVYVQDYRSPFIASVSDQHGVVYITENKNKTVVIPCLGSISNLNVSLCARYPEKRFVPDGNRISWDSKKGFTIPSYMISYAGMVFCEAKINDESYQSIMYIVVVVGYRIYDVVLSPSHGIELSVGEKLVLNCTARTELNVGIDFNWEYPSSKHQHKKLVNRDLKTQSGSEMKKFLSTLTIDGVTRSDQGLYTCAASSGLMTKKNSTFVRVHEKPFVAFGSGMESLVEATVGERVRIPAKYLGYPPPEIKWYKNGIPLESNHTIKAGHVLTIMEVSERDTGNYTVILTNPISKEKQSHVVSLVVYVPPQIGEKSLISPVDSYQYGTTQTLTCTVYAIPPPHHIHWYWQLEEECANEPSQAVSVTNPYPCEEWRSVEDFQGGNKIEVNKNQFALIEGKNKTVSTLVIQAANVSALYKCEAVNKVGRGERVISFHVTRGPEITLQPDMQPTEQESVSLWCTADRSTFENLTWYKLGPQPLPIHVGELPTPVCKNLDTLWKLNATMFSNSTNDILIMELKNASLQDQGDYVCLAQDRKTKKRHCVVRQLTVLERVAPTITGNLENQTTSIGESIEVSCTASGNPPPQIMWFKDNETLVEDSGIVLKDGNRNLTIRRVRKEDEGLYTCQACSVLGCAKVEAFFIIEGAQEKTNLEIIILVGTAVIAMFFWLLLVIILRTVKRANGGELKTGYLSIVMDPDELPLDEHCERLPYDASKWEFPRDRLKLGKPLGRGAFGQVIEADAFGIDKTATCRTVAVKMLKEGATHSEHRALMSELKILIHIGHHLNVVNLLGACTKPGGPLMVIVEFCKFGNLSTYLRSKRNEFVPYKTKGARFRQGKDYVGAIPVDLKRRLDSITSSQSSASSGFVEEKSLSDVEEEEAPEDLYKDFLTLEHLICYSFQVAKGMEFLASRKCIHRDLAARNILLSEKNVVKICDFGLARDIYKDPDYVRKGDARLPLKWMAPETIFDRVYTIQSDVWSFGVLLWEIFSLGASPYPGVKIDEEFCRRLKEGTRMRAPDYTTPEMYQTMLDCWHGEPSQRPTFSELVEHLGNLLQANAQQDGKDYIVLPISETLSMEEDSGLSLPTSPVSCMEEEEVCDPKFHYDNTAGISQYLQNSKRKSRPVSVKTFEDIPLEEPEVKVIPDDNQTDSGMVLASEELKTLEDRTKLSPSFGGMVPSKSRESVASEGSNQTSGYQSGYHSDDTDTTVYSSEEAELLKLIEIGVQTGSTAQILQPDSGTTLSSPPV
Data set [16] in a line: Plasma clearance was determined in dog after 1 mg/kg (i.v.) and 5 mg/kg (p.o.) administration. The data set is classed as ADME, organism-based, Canis lupus familiaris. As to conditions: iv. The method in brief:
as §1

By IC50 is commonly meant the concentration needed to halve the response being measured. A high value points to weaker potency in that assay. As for `COc1cc(-c2nn([C@H]3CC[C@H](N4CCN(C)CC4)CC3)c3ncnc(N)c23)ccc1NCc1ccco1`, in the data set filed under Homo sapiens, half-maximal inhibition (IC50) required 10 nM.

What is called ED50 is the dose that gives a 50% effect, or the effect in half of the subjects. Lower therefore signals greater potency. By inhibition is commonly meant the share of the control response that was lost under treatment. A high value points to a response far below the control. For the compound `COc1cc(-c2nn([C@H]3CC[C@H](N4CCN(C)CC4)CC3)c3ncnc(N)c23)ccc1NC(=O)c1cc2ccccc2[nH]1`, in data set [1], it took a dose of 7 mg/kg to reach the 50% effect level (ED50) and the ED90 was 12.5 mg/kg. For the same compound, the inhibition in data set [2] was determined as 33%. Further, the inhibition in data set [3] worked out at 79%. In the data set filed under Homo sapiens, this compound registered a 50% inhibitory concentration (IC50) of 6 nM.

One may read the Tmax as the time from dosing to the highest level. What is called Cmax is the maximum level reached in the sampled fluid or tissue. A word on the bioavailability: it is dose-corrected exposure relative to a reference, in per cent. Low readings indicate little systemic uptake, high ones much systemic uptake. Usually half-life stands for the time needed for the level to fall by half in the phase considered. Take `COc1cc(-c2nn([C@H]3CC[C@H](N4CCN(C)CC4)CC3)c3ncnc(N)c23)ccc1NC(=O)c1cc2ccccc2n1C`: the figures for the Tmax in [4] and in data set [5] were 24 h and 8 h, respectively. The Cmax in data set [6] is 51 ng/mL; in [7], 74 ng/mL. Also, in data set [1], the ED50 is 1.5 mg/kg. In [1], the ED90 was found to be 6 mg/kg. Moreover, the clearance in data set [8] is 28.3 mL/min/kg; in [16], 11.7 mL/min/kg. The bioavailability in [9] amounted to 32%; in data set [13], 30%. In addition, the Vd in data set [10] and in data set [14] was 25 L/kg throughout. Further, the half-life in [11] was 600 min; in data set [12], 2700 min. Besides, the inhibition in [2] and in data set [3] was over 90% throughout. The IC50 is over 50 µM in data set [15] and 8 nM in the data set listed under Homo sapiens.

In data set [1], `COc1cc(-c2nn([C@H]3CC[C@H](N4CCN(C)CC4)CC3)c3ncnc(N)c23)ccc1NC(=O)OCc1ccccc1` registered a median effective dose (ED50) of 3 mg/kg and an ED90 of 14 mg/kg. Further, the inhibition in data set [2] was determined as 14%. This compound also displayed an inhibition in data set [3] of 51%.

In data set [1], `COc1cc(-c2nn([C@H]3CC[C@H](N4CCN(C)CC4)CC3)c3ncnc(N)c23)ccc1NC(=O)c1cc2ccccc2o1` showed a 50% effective dose (ED50) of 8.5 mg/kg and an ED90 of 12.5 mg/kg. Further, the inhibition in data set [2] is under 10%. This compound gave an inhibition in data set [3] of 48%. Besides, the IC50 in the data set listed under Homo sapiens came to 7 nM.
